Measurements: ChEMBL document CHEMBL1124244, “Design and synthesis of a series of combined vasodilator/beta-adrenoceptor antagonists based on 6-arylpyridazinones” (1988)

Legend:
Rattus norvegicus [1] = assay: Dose required to produce a 50% increase in blood flow to the autoperfused hindquarters of the anesthetized rat; type: functional
Procedure, shortened: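 Anesthetized normotensive rats with autoperfused hindquarters. Intravenous bolus doses. ED50 (μmol kg⁻¹) is dose giving 50% increase in hindquarter blood flow, read from a dose-response curve. At least three animals at a minimum of three doses; 95% confidence intervals by Fieller's theorem.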

[2] = target: Beta-1 adrenergic receptor (Homo sapiens) (UniProt P08588); details: Felis catus
Rattus norvegicus [3] = assay: Dose required to produce a fall in blood pressure of 40 mmHg in the anesthetized rat; type: functional
Procedure, shortened: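 Anesthetized normotensive rats dosed by intravenous injection. ED40 (μmol kg⁻¹) is dose lowering blood pressure by 40 mmHg, taken from a dose-response curve. At least three animals, minimum three doses; 95% confidence intervals via Fieller's theorem.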

[4] = target: Adrenergic receptor beta (Homo sapiens) (UniProt P08588+P07550+P13945); assay: Intrinsic Sympathomimetic Activity (ISA) determined from the ratio of the maximal compound and isoprenaline induced tachycardia in anesthetized ganglion blocked cats following intravenous administration; type: functional, organism-based; details: Felis catus; target entry is the homologue from another species
Procedure, shortened: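 Ganglion-blocked (pempidine 5 mg kg⁻¹ iv) anesthetized cats at 37 °C; heart rate from blood pressure pulse. Full isoprenaline dose-response (0.01–10 μg kg⁻¹) obtained first. Cannula washed with saline, then cumulative iv dose-response to compound in 50% PEG 400, raised until maximal heart-rate increase. ISA is the ratio of maximal compound-induced to isoprenaline-induced tachycardia.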

[5] = target: Beta-1 adrenergic receptor (Homo sapiens) (UniProt P08588); assay: Beta-1 adrenergic receptor antagonsim of compound expressed as inhibition of isoprenaline-induced tachycardia in the ganglion-blocked anesthetized cat; type: functional; details: Felis catus
Procedure, shortened: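 Ganglion-blocked anesthetized cats (pempidine 5 mg kg⁻¹ iv, left to stabilize; rectal temperature held at 37 °C; heart rate from blood pressure pulse). Compounds given iv via cephalic vein. ID50 is dose for 50% inhibition of standard isoprenaline-induced tachycardia. Percent inhibition logit-transformed; ≥3 animals, ≥3 doses; 95% confidence limits by Fieller's theorem.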

Felis catus [6] = assay: Intrinsic Sympathomimetic Activity(ISA) determined from the ratio of the maximal compound and isoprenaline induced tachycardia in anesthetized ganglion blocked cats following intravenous administration; type: functional
Procedure, shortened: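 Anaesthetised cats; cephalic vein cannulated; rectal temperature held at 37 °C. Ganglion block with pempidine 5 mg kg⁻¹ iv, then waited for BP and heart rate to stabilise. Heart rate taken from the BP pulse. Isoprenaline tachycardia curve run at 0.01–10 μg kg⁻¹ iv, then a cumulative compound curve in 50% PEG 400, raised to maximal tachycardia. ISA = maximal compound/isoprenaline tachycardia ratio.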

Felis catus [7] = assay: Beta-1-adrenoceptor antagonsim of compound expressed as inhibition of isoprenaline-induced tachycardia in the ganglion-blocked anesthetized cat at 10 uM/Kg dose; type: functional

Beta-1 adrenergic receptor (Homo sapiens), sequence (P08588 whole entry, looked up): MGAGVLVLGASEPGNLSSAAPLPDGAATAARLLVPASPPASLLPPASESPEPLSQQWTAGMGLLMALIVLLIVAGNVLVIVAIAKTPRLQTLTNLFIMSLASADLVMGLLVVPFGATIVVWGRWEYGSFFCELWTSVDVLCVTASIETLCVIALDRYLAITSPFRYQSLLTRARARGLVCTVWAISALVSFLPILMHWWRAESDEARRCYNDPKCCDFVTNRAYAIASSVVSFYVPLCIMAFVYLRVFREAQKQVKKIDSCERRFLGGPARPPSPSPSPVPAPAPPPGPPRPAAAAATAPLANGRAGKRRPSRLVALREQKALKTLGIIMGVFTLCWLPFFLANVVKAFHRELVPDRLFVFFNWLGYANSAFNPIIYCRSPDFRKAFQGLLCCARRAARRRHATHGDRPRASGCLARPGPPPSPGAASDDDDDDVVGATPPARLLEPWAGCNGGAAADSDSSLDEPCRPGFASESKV

Row | ID50 [2] [µmol/kg] | ISA [4] | ID50 [5] [µmol/kg] | SMILES | ED50 (Rattus norvegicus [1]) [µmol/kg] | ED40 (Rattus norvegicus [3]) [µM/kg] | ISA (Felis catus [6]) | Inhibition (Felis catus [7]) [%]
1 | > 1 | – | – | N#Cc1ccccc1OCC(O)CNCCC(=O)Nc1ccc(C2=NNC(=O)CC2)cc1 (stereo unspecified) | 1.7 | 3.5 | – | –
2 | – | 0.59 | – | Cc1ccccc1OCC(O)CNCCC(=O)Nc1ccc(C2=NNC(=O)CC2C)cc1 (stereo unspecified) | 2 | 0.5 | – | –
3 | 10 | 0.42 | – | COc1ccccc1OCC(O)CNCC(=O)Nc1ccc(C2=NNC(=O)CC2)cc1 (stereo unspecified) | 4.6 | 11.5 | – | –
4 | 2.6 | 0.37 | – | COc1ccccc1OCC(O)CNCC(=O)Nc1ccc(C2=NNC(=O)CC2C)cc1 (stereo unspecified) | 3 | <4 | – | –
5 | 0.5 | 0.24 | – | CC1CC(=O)NN=C1c1ccc(NC(=O)CCNCC(O)COc2ccccc2N2CCOCC2)cc1 (stereo unspecified) | 1.8 | 3.6 | – | –
6 | – | – | – | CC(=O)Nc1ccc(C2=NNC(=O)CC2)cc1 | 4 | 1 | – | –
7 | 1.4 | 0.14 | – | Cc1ccccc1OCC(O)CNCCC(=O)Nc1ccc(C2=NNC(=O)CC2)cc1 (stereo unspecified) | 6 | 9.4 | – | –
8 | 4 | < 0.3 | – | CC1CC(=O)NN=C1c1ccc(NC(=O)CCNCC(O)COc2ccccc2S(C)(=O)=O)cc1.Cl (stereo unspecified) | 2.4 | 3.9 | – | –
9 | 1 | 0.05 | – | CC1CC(=O)NN=C1c1ccc(NC(=O)CCNCC(O)COc2ccc(CCOCC3CC3)cc2)cc1 (stereo unspecified) | 1.6 | 2.4 | – | –
10 | – | – | – | CC(=O)Nc1ccc(C2=NNC(=O)CC2C)cc1 (stereo unspecified) | 0.1 | 0.18 | – | –
11 | 0.04 | 0.2 | – | C=CCOc1ccccc1OCC(O)CNC(C)C (stereo unspecified) | – | – | – | –
12 | – | – | – | NNc1nncc2ccccc12 [HYDRALAZINE] | 0.6 | 1 | – | –
13 | – | 0.55 | 9 | Cc1ccccc1OCC(O)CNCC(=O)Nc1ccc(C2=NNC(=O)CC2)cc1 (stereo unspecified) | 2 | 6 | – | –
14 | – | 0.55 | – | N#Cc1ccccc1OCC(O)CNCC(=O)Nc1ccc(C2=NNC(=O)CC2)cc1 (stereo unspecified) | 14 | 30 | – | –
15 | > 8 | 0.53 | – | CC1CC(=O)NN=C1c1ccc(NC(=O)CNCC(O)COc2ccccc2C#N)cc1 (stereo unspecified) | 0.9 | 2 | – | –
16 | 0.09 | 0.46 | – | CC1CC(=O)NN=C1c1ccc(NC(=O)CCNCC(O)COc2cccc3[nH]ccc23)cc1.Cl (stereo unspecified) | 4.4 | 2.9 | – | –
17 | 0.7 | 0.6 | – | COc1ccccc1OCC(O)CNCCC(=O)Nc1ccc(C2=NNC(=O)CC2)cc1 (stereo unspecified) | 4.3 | 11 | – | –
18 | – | 0.86 | – | Br.CC1CC(=O)NN=C1c1ccc(NC(=O)CCNCC(O)COc2ccccc2)cc1 (stereo unspecified) | 1.5 | 0.6 | – | –
19 | – | – | – | CC(C)NCC(O)COc1cccc2[nH]ccc12 (stereo unspecified) [PINDOLOL] | – | – | 0.7 | –
20 | 0.7 | 0.48 | – | COc1ccccc1OCC(O)CNCCC(=O)Nc1ccc(C2=NNC(=O)CC2C)cc1 (stereo unspecified) | 3 | 2 | – | –
21 | 0.06 | 0.2 | – | CC(C)(C)NCC(O)COc1ccccc1-c1ccc(NN)nn1 (stereo unspecified) [PRIZIDILOL] | 10 | 14 | – | –
22 | – | – | – | Nc1ccc(-c2ccc(O)nn2)cc1 | 20 | 1 | – | –
23 | 2 | 0.04 | – | COCCc1ccc(OCC(O)CNCCC(=O)Nc2ccc(C3=NNC(=O)CC3C)cc2)cc1 (stereo unspecified) | 6 | 3 | – | –
24 | – | 0.63 | – | CC1CC(=O)NN=C1c1ccc(NC(=O)CCNCC(O)COc2ccccc2C#N)cc1 (stereo unspecified) | 2.3 | 1 | – | –
25 | – | – | – | CC1CC(=O)NN=C1c1ccc(NC(=O)CCN)cc1 (stereo unspecified) | 0.2 | 0.2 | – | –
26 | > 5 | – | – | Cc1ccccc1OCC(O)CNCC(=O)Nc1ccc(C2=NNC(=O)CC2C)cc1 (stereo unspecified) | 2.7 | <2 | – | –
27 | 0.6 | 0.14 | – | Cc1cccc(OCC(O)CNCCC(=O)Nc2ccc(C3=NNC(=O)CC3C)cc2)c1C (stereo unspecified) | 2.4 | 2.5 | – | –
28 | – | 0.1 | – | O=C1CCC(c2ccc(NC(=O)CNCC(O)COc3cccc4ccccc34)cc2)=NN1 (stereo unspecified) | 1.4 | 28 | – | 30
